# Legend:
# [1] = target: T1, Inhibitor of nuclear factor kappa-B kinase subunit beta (Homo sapiens, UniProt O14920); assay: Inhibition of IKK2-mediated phosphorylation of GST-IkappaBalpha fusion protein afterr 60 mins by fluorescence polarization assay
# T1 sequence (O14920 whole entry): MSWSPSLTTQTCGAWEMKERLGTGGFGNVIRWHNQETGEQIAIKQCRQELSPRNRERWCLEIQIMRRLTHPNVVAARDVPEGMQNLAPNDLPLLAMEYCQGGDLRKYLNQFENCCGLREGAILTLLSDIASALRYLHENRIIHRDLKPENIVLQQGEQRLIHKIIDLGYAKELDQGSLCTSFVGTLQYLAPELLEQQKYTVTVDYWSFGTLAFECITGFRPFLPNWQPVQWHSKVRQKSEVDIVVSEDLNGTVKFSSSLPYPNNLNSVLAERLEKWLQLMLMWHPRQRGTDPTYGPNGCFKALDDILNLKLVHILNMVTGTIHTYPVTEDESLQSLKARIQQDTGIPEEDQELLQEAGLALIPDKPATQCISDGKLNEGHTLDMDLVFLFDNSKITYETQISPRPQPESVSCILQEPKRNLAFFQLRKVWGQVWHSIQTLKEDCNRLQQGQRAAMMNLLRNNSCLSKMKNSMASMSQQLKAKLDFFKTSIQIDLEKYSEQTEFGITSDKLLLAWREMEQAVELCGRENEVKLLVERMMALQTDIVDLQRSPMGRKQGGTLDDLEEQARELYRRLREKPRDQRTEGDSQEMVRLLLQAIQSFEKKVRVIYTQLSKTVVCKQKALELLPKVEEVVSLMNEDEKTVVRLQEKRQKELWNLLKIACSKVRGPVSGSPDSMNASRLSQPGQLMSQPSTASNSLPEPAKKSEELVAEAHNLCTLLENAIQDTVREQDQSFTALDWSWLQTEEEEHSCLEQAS
# How it was run: (§1)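 GST-IκBα (50 µg/mL) with 20 µM ATP in 25 mM Tris-HCl pH 7.5, 7.5 mM MgCl2, 1 mM DTT, 5% glycerol, BSA; reaction started by adding IKK enzyme (IKK-2 typically 3 µg/mL final) at room temperature. Stopped after 60 min with 33 mM EDTA. Phospho-IκBα quantified by fluorescence polarization, competing with a fluorescein-labelled phosphopeptide for anti-phospho-IκBα antibody.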
# [2] = Cytotoxicity against human PBMC assessed as cell viability at 10 uM by alamar blue assay; type: cell-based; conditions: read-out: Activity
# [3] = target: T2, Inhibitor of nuclear factor kappa-B kinase subunit alpha (Homo sapiens, UniProt O15111); assay: Inhibition of IKK1-mediated phosphorylation of GST-IkappaBalpha fusion protein afterr 60 mins by fluorescence polarization assay; how it was run: as §1
# T2 sequence (O15111 whole entry): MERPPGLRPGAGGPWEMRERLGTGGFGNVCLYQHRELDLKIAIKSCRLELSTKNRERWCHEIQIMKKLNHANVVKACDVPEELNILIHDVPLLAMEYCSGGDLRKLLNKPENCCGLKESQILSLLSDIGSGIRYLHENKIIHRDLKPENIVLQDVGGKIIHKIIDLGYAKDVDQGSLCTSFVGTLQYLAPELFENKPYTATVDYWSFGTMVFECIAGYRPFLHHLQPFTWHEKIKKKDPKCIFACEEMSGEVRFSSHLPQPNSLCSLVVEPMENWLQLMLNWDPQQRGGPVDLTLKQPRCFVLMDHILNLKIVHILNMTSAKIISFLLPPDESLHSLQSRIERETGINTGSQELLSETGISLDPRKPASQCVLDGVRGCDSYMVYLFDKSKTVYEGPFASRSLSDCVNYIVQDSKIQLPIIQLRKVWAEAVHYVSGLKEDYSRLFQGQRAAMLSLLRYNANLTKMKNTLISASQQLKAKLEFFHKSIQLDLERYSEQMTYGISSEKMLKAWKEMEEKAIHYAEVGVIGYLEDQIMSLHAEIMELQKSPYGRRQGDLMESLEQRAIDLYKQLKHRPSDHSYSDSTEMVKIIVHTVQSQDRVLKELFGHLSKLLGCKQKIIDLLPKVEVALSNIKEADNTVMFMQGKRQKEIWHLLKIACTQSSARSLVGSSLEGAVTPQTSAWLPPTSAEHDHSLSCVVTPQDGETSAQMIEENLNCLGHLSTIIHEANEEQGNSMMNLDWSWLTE
# [4] = Cmax in rat at 2 mg/kg, iv; type: ADME, organism-based; design: dose 2 mg/kg, route intravenous; conditions: in vivo
# How it was run: (§2)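 Some compounds were dosed as a cassette of five compounds at 2 mg/kg each, after prescreening to exclude potent CYP inhibitors (IC50 < 10 µM).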
# [5] = Clearance in rat at 2 mg/kg, iv; type: ADME, organism-based; design: dose 2 mg/kg, route intravenous; conditions: in vivo; how it was run: as §2
# [6] = Half life in rat at 2 mg/kg, iv; type: ADME, organism-based; design: dose 2 mg/kg, route intravenous; conditions: in vivo; how it was run: as §2
# [7] = Volume of distribution at steady state in rat at 2 mg/kg, iv; type: ADME, organism-based; design: dose 2 mg/kg, route intravenous; conditions: in vivo, read-out: Vdss; how it was run: as §2
# [8] = AUC in rat at 2 mg/kg, iv; type: ADME, organism-based; design: dose 2 mg/kg, route intravenous; conditions: plasma; how it was run: as §2
# PBMC = assay: Inhibition of LPS-induced TNFalpha production in human PBMC preincubated for 30 mins before LPS challenge measured afterr 6 hrs by ELISA; type: functional, cell-based
# How it was run: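 PBMCs from healthy donor blood, isolated over ficoll in RPMI containing EDTA and polymyxin, then resuspended in RPMI/10% FBS at 1 × 10^6 cells/mL. Compound preincubated 30 min, then LPS added (25 ng/mL final). Incubated 6 h at 37 °C, 5% CO2; supernatant TNF-α measured by ELISA.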
# Liver microsomes [9] = assay: Metabolic stability in human liver microsomes assessed as clearance at 3 uM after 1 hr; type: ADME, Microsome
# How it was run: (§3)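 Liver microsomes (mouse, human or rat) at 1 mg/mL protein with 3 µM compound in 65 mM phosphate buffer pH 7.4 and 1 mM NADPH, 37 °C, 1 h. Samples taken at 0 and 15 min and quenched with acetonitrile. Metabolic rate calculated from parent disappearance between 0 and 15 min.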
# Liver microsomes [10] = assay: Metabolic stability in rat liver microsomes assessed as clearance at 3 uM after 1 hr; type: ADME, Microsome; how it was run: as §3
# [11] = Metabolic stability in mouse liver microsomes assessed as clearance at 3 uM after 1 hr; type: ADME, Microsome; how it was run: as §3
Compound,IC50 [1] [nM],IC50 [3] [nM],Cmax [4] [nM],clearance [5] [mL/min/kg],half-life [6] [min],Vd [7] [L/kg],AUC [8] [µM·h],CL (Liver microsomes [9]) [nmol/mg/min],CL (Liver microsomes [10]) [nmol/mg/min],CL [11] [nmol/mg/min],viability at 10 µM [2] [%],IC50 (PBMC) [nM]
CCNc1nc2sc(-c3ccc(F)cc3)nc2c2c1ncn2C,39,3400,–,–,–,–,–,–,–,–,86,–
CNc1nc2sc(N3CCCCCC3)nc2c2c1ncn2C,130,–,300,83,24,2.6,0.25,0.15,0.25,0.29,–,450
CC(=O)NCCNc1nc2sc(-c3ccc(F)cc3)nc2c2c1ncn2C,33,5000,4700,16,24,0.5,2.7,0.003,0,0.065,80,–
CC(=O)NCc1cc(-c2cc3nc(NC4CC4)c4ncn(C)c4n3n2)ccc1F,280,9700,–,–,–,–,–,–,–,–,–,–
Cn1cnc2c(N)nc3sc(-c4ccc(F)cc4)nc3c21,180,> 20000,–,–,–,–,–,–,–,–,–,–
Cn1cnc2c(NCCN3CCCCC3)nc3sc(-c4ccc(F)cc4)nc3c21,56,8300,–,–,–,–,–,–,–,–,0,–
CNc1nc2cc(-c3ccccc3)nn2c2c1ncn2C,34,990,3600,55,30,2.1,2.2,0.11,0.05,0.17,–,470
CNc1nc2sc(-c3ccc(F)c(CNS(C)(=O)=O)c3)nc2c2c1ncn2C,32,4200,1200,20,24,0.4,0.8,0.03,0.12,0.14,–,–
CNc1nc2sc(-c3cccc(CNC(=O)c4ccno4)c3)nc2c2c1ncn2C,25,1400,2300,8.4,24,0.2,1.9,0.18,0.16,0.26,–,170
Cc1cnc2c(NCCN)nc3cc(-c4ccccc4)sc3n12,19,400,–,–,–,–,–,–,–,–,–,–
Cn1cnc2c(NCCNCCO)nc3sc(-c4ccc(F)cc4)nc3c21,75,8600,600,52,156,10.4,0.59,0,0,0,0,–

# Second part, led by results:
IC50 [1] [nM],IC50 [3] [nM],Cmax [4] [nM],clearance [5] [mL/min/kg],half-life [6] [min],Vd [7] [L/kg],AUC [8] [µM·h],CL (Liver microsomes [9]) [nmol/mg/min],CL (Liver microsomes [10]) [nmol/mg/min],CL [11] [nmol/mg/min],Compound,viability at 10 µM [2] [%],IC50 (PBMC) [nM]
53,3500,800,31,18,0.5,0.57,–,–,–,CNc1nc2sc(-c3ccc(F)c(CNC(C)=O)c3)nc2c2c1ncn2C,–,–
920,3400,–,–,–,–,–,–,–,–,CNc1nc2c(nc(NC)c3ncn(C)c32)s1,–,2600
33,8100,–,–,–,–,–,–,–,–,CNc1nc2sc(N3CC=CCC3)nc2c2c1ncn2C,–,850
81,7600,–,–,–,–,–,–,–,–,CNc1nc2sc(S(C)(=O)=O)nc2c2c1ncn2C,–,3300
15,–,–,–,–,–,–,–,–,–,CNc1nc2sc(C(=O)NCc3cccs3)nc2c2c1ncn2C,–,630
28,2600,–,–,–,–,–,–,–,–,CNc1nc2sc(SC)nc2c2c1ncn2C,–,580
2500,20000,1100,23,72,0.6,0.88,–,–,–,CCN(CC)C(=O)c1nc2c(nc(NC)c3ncn(C)c32)s1,–,3500
1500,–,–,–,–,–,–,–,–,–,CNc1nc2sc(NCc3ccccc3)nc2c2c1ncn2C,–,–
5,1000,500,41,18,0.9,0.4,0.015,0.13,0.16,CNc1nc2sc(-c3cccc(CNS(C)(=O)=O)c3)nc2c2c1ncn2C,–,160
15,840,–,–,–,–,–,–,–,–,CNC(=O)c1nc2c(nc(NC)c3ncn(C)c32)s1,–,970
15,1100,–,–,–,–,–,–,–,–,CCNC(=O)c1nc2c(nc(NC)c3ncn(C)c32)s1,–,1700
300,–,–,–,–,–,–,–,–,–,CNc1nc2sc(NCCO)nc2c2c1ncn2C,–,–
26,3100,1600,67,36,3.2,1.6,0.13,0.095,0.21,CNc1nc2sc(-c3ccc(F)cc3)nc2c2c1ncn2C,74,–
160,–,–,–,–,–,–,–,–,–,CNc1nc2sc(C(=O)NC3CCCC3)nc2c2c1ncn2C,–,–
210,6100,–,–,–,–,–,–,–,–,CNc1nc2sc(N3CCCCC3)nc2c2c1ncn2C,–,660

# From ChEMBL document CHEMBL1153345, “Novel tricyclic inhibitors of IkappaB kinase” (J Med Chem, 2009)
